Measured values: ChEMBL document CHEMBL1681707, “Thienopyrrole acetic acids as antagonists of the CRTH2 receptor” (Bioorg Med Chem Lett, 2011)
Each block holds one compound with its values, some of them ahead of it.

Assays:
[1] = biological target: T1, Prostaglandin D2 receptor 2 (Homo sapiens, UniProt Q9Y5Y4); experiment: Displacement of [3H]PGD2 from human CRTH2 receptor expressed in HEK293 cell membranes
T1 sequence (Q9Y5Y4 whole entry): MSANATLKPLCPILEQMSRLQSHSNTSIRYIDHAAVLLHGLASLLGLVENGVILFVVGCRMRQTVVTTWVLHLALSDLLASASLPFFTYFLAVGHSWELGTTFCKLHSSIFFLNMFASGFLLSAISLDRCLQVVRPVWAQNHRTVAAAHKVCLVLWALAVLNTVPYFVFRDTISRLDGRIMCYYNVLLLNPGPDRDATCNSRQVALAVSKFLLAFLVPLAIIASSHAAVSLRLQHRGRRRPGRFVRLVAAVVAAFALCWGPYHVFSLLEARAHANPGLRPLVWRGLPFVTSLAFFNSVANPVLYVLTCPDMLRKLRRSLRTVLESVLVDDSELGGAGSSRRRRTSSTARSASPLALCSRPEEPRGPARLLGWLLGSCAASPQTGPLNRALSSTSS
In short: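 Radioligand binding on membranes from HEK293.F cells transiently transfected with human CRTH2 cDNA. Test compounds dissolved in DMSO, run at 1% (v/v) final DMSO. PGD2 used at 1 μM final concentration. Values are means of n = 2-4 experiments.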

[2] = biological target: T1, Prostaglandin D2 receptor 2; experiment: Antagonist activity at human CRTH2 receptor expressed in CHO/Ga16 cells co-expressing Galpha16 protein assessed as calcium flux by FLIPR assay; assay type: functional, cell-based
In short: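 CHO cells co-expressing Gα16 and stably transfected with human CRTH2; antagonism read as calcium flux; IC50 determined.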

[3] = biological target: Voltage-gated inwardly rectifying potassium channel KCNH2 (Homo sapiens, UniProt Q12809); experiment: Displacement of [3H]Dofetilide from human hERG potassium channel expressed in HEK293 cell membranes
[4] = biological target: T2, Prostaglandin D2 receptor (Homo sapiens, UniProt Q13258); experiment: Displacement of [3H]PGD2 from human DP1 receptor expressed in HEK293 cell membranes
T2 sequence (Q13258 whole entry): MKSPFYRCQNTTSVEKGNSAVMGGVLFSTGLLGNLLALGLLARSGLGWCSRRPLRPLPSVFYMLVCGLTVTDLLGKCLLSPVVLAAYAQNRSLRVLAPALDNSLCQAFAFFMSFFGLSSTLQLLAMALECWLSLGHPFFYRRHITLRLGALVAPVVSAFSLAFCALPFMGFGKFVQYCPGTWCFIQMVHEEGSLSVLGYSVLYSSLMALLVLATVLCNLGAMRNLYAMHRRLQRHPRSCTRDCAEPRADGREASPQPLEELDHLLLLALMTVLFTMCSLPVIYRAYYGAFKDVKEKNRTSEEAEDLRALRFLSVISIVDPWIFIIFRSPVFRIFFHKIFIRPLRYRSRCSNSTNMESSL
In short: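 Radioligand binding on membranes from HEK293 cells expressing human DP-1. Test compounds dissolved in DMSO, run at 1% (v/v) final DMSO. PGD2 used at 1 μM final concentration.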

[5] = Metabolic stability in human liver microsomes assessed as compound remaining after 30 mins; assay type: ADME, Microsome; conditions: read-out: Stability
In short: (§1)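 Incubation with rat or human liver microsomes for 30 min. Percent of parent remaining at 30 min reported.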

[6] = Metabolic stability in rat liver microsomes assessed as compound remaining after 30 mins; assay type: ADME, Microsome; conditions: read-out: Stability; in short: as §1
[7] = Cmax in BALB/c mouse at 30 mg/kg, po administered through 0.2 % Tween 80/0.5 % HPMC formulation; assay type: ADME, organism-based; set-up: dose 30 mg/kg, route oral; conditions: in vivo
In short: (§2)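 Oral dosing at 30 mpk in female BALB/c mice, given as a solution in 0.2% Tween 80/0.5% HPMC, as an early bioavailability assessment.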

[8] = AUC in BALB/c mouse at 30 mg/kg, po administered through 0.2 % Tween 80/0.5 % HPMC formulation; assay type: ADME, organism-based; set-up: dose 30 mg/kg, route oral; conditions: plasma; in short: as §2

Voltage-gated inwardly rectifying potassium channel KCNH2, sequence (Q12809 whole entry): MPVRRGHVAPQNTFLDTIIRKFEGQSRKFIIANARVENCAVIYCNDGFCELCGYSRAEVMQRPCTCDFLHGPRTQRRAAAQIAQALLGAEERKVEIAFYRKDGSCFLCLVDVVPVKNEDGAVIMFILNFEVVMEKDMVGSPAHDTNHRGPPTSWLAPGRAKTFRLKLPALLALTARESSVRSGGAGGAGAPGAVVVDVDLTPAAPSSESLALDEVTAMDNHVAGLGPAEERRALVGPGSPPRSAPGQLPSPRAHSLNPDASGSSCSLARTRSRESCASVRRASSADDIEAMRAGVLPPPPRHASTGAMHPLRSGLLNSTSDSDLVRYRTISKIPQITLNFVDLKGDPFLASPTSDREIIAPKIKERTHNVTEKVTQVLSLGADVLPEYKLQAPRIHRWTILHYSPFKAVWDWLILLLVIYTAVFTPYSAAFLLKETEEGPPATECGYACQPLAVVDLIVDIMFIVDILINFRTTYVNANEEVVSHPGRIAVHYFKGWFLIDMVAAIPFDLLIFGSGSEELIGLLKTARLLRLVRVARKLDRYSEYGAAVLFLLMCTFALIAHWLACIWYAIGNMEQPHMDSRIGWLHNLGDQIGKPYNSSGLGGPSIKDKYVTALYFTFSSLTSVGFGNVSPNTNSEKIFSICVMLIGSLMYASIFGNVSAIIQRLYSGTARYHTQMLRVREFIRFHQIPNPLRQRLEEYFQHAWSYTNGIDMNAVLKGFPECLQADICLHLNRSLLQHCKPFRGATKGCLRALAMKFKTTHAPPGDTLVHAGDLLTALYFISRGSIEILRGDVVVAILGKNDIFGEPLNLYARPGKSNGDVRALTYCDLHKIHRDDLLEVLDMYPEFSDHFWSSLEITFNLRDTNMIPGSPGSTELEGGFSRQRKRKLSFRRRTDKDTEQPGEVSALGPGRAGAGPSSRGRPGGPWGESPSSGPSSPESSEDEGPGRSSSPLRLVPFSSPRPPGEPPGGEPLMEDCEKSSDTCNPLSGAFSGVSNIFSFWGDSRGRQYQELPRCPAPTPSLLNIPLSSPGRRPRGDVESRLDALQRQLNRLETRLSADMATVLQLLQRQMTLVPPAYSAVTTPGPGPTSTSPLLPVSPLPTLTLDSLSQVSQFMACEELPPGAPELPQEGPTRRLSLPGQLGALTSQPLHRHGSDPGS

Compound: Cc1c(CC(=O)O)c2ccsc2n1Cc1ccc(S(C)(=O)=O)cc1
- IC50 [1]: 50 nM
- IC50 [2]: 130 nM
- IC50 [3]: 31000 nM
- IC50 [4]: > 50000 nM
- remaining at 0.5 h [5]: 91%
- remaining at 0.5 h [6]: 90%

- IC50 [1]: 70 nM
Compound: Cc1c(CC(=O)O)c2ccsc2n1Cc1ccc(S(=O)(=O)N2CCOCC2)cc1

- IC50 [1]: 190 nM
Compound: Cc1c(CC(=O)O)c2ccsc2n1Cc1ccc(S(=O)(=O)N(C)C)cc1

- IC50 [1]: 1300 nM
Compound: Cc1csc2c1c(CC(=O)O)c(C)n2S(=O)(=O)c1ccc(S(C)(=O)=O)cc1

- IC50 [1]: 1500 nM
Compound: Cc1csc2c1c(CC(=O)O)c(C)n2Cc1ccc(S(C)(=O)=O)cc1

- IC50 [1]: 230 nM
Compound: Cc1c(CC(=O)O)c2ccsc2n1S(=O)(=O)c1ccc(S(=O)(=O)N2CCOCC2)cc1

- IC50 [1]: 1130 nM
Compound: Cc1c(CC(=O)O)c2ccsc2n1S(=O)(=O)c1ccc(C(F)(F)F)cc1

- IC50 [1]: 4000 nM
Compound: CS(=O)(=O)c1ccc(S(=O)(=O)n2cc(CC(=O)O)c3ccsc32)cc1

- IC50 [1]: 2750 nM
Compound: Cc1c(CC(=O)O)c2ccsc2n1S(=O)(=O)c1ccccc1

- IC50 [1]: 1800 nM
Compound: Cc1cc2c(CC(=O)O)c(C)n(Cc3ccc(S(C)(=O)=O)cc3)c2s1

- IC50 [1]: 330 nM
Compound: Cc1cc2c(CC(=O)O)c(C)n(Cc3ccc(S(C)(=O)=O)cc3Cl)c2s1

- IC50 [1]: 390 nM
Compound: Cc1c(CC(=O)O)c2ccsc2n1S(=O)(=O)c1ccc(S(=O)(=O)N2CCCC2)cc1

- Cmax [7]: 7800 ng/mL
- AUC [8]: 16400 ng·h/mL
- IC50 [1]: 90 nM
- IC50 [4]: > 50000 nM
- remaining at 0.5 h [5]: 100%
- remaining at 0.5 h [6]: 100%
Compound: Cc1c(CC(=O)O)c2ccsc2n1S(=O)(=O)c1ccc(S(C)(=O)=O)cc1
- IC50 [3]: > 100000 nM

Compound: Cc1c(CC(=O)O)c2ccsc2n1Cc1ccc(S(C)(=O)=O)cc1Cl
- IC50 [1]: 10 nM
- IC50 [3]: 45000 nM
- IC50 [4]: > 50000 nM
- remaining at 0.5 h [5]: 97%
- remaining at 0.5 h [6]: 99%

Compound: Cc1c(CC(=O)O)c2ccsc2n1Cc1ccc(S(=O)(=O)N(C)C2CCCCC2)cc1
- IC50 [1]: 20 nM
- IC50 [3]: 31000 nM
- IC50 [4]: > 50000 nM
- remaining at 0.5 h [5]: 62%
- remaining at 0.5 h [6]: 57%

- IC50 [1]: 5000 nM
Compound: CS(=O)(=O)c1ccc(S(=O)(=O)n2cc(CC(=O)O)c3sccc32)cc1

- IC50 [1]: 3000 nM
Compound: Cc1c(CC(=O)O)c2ccsc2n1S(=O)(=O)c1ccc(C#N)cc1

- IC50 [1]: 1630 nM
Compound: Cc1c(CC(=O)O)c2ccsc2n1S(=O)(=O)c1ccc(F)cc1
